Compound activity: PubChem BioAssay, several laboratories
The entries come from a sample that favours hits as a whole.
bCat KO growth – beta-catenin-lacking colon tumor cell growth suppression | HCT116 beta-catenin knockout viability, CellTiter-Glo, 60 h; stronger effect = lower value | viability, % at 10 µM | 140,000 tested, 1.5% active;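 active means viability at or under a set limit, the compound median less 4 SD, cut at about 6% in these data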;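 further: 0% = Hyamine 1622 control at 20 µM and 100% = untreated cell control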
H69AR inhibit – blocks growth of human H69AR lung tumor cells. H69AR lung tumor viability, ATP luminescence, 72 h; stronger effect = lower value. viability, % at 10 µM. 85,000 tested, 6% active. AID 598;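 active means viability at or below 40%; inactive means viability above 40%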;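 further: multidrug resistant small cell line overexpressing MRP-1 efflux transporter; 100% = mean luminescence of untreated control wells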
Candida biofilm – kills Candida albicans biofilms; 85,000 tested, 0.14% active; inhibition, % at 6 µM; C. albicans biofilm + clotrimazole, Alamar Blue;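 active means inhibition above 20%; inactive means inhibition below 20%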;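 further: preformed 24 hr biofilms exposed to compound for 48 hr; 0% = biofilm without compound and 100% = blank killed by clotrimazole plus chlorhexidine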
Fibroblast inh – blocks proliferation of human lung fibroblasts; LL 47 human lung fibroblast viability, ATP luminescence; stronger effect = lower value; viability, % at 10 µM; 85,000 tested, 1.1% active; AID 719;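 active means viability at or below 50% in the single dose screen; inactive means viability above 50%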;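 further: compound exposure lasted 72 h before the ATP readout; 100% = median luminescence of untreated cell-only wells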
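Material: human LL 47 lung fibroblast cells; quantity: 1,150 cells/well; medium: IMEM plus 15% FBS; doses: 0.1% DMSO in all compound wells; timing: overnight attachment after seeding, then 72 h compound exposure at 37 °C; detection: CellTiter-Glo luminescence; measure: % viability of median cell-only signal; controls: cell-only wells, no compound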
HCT116 PTEN-null – suppresses growth of cells with PTEN deletion | 140,000 tested, 1.2% active | viability, % at 10 µM | HCT116 PTEN-null viability, CellTiter-Glo, 60 h; stronger effect = lower value;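 active means viability at or below a set limit, 4 SD under the median of all tested compounds, cut at about 3.7% in these data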;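 further: PTEN knockout HCT116 line with beta catenin targeted HCT116 as companion control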
HUVEC inhibit – blocks proliferation of human endothelial cells; HUVEC proliferation, CellTiter-Glo luminescence, 72 h; stronger effect = lower value; viability, % at 10 µM (by protocol); 86,000 tested, 1.1% active;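 active means viability at or below 30%; inactive means viability above 30%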;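 further: 100% = median luminescence of DMSO-only cell control wells on each plate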
The depositor's hits bear a star; . = no result shown.

SMILES	bCat KO growth	H69AR inhibit	Candida biofilm	Fibroblast inh	HCT116 PTEN-null	HUVEC inhibit
Cc1ccc2cc(CN(CC3CCCO3)C(=O)NC3CCCCC3)c(=O)[nH]c2c1C (stereo not given)	85	28*	4	82	81	83
CCOC(=O)c1c(C)oc2c1c(C(c1cccnc1)N1CCN(C)CC1)c(O)c1ccccc12 (stereo not given)	.	2.1*	7	51	.	8.4*
COCc1cc(=O)[nH]c(Nc2nc(C)c3ccccc3n2)n1	1.7*	27*	4	48*	2.3*	84
CCOc1ccccc1C(=O)N1CCN(c2cccc(Cl)c2)CC1	20	31*	2	57	15	30
COc1ccccc1CN(Cc1nc2ccccc2c(=O)[nH]1)C(=O)Nc1ccccc1C	77	100	1	97	57	80
Cc1onc(-c2ccccc2Cl)c1C(=O)N1CCCc2ccccc21	59	23*	4	91	70	90
Cn1c(-c2sc3ccccc3c2Cl)n[nH]c1=S	93	83	7	99	90	43
CCOC(=O)c1cc2sccc2n1CC(=O)N1c2ccccc2CC1C (stereo not given)	49	4.7*	0	69	11	12*
Nc1nc(OCC(F)(F)F)cc(Oc2ccccc2F)n1	91	36*	7	.	102	85
COc1cc(CCC(=O)Nc2ccc(Br)c(C(F)(F)F)c2)cc(OC)c1OC	56	.	.	.	44	.
Cc1ccc2nc(NC(=O)CN(C)S(=O)(=O)c3cccc4nsnc34)sc2c1	41	12*	-3	25*	31	29*
Cc1cccc(OCC(=O)Nc2cccc(-c3nnc(-c4ccccc4)o3)c2)c1C	71	9.8*	5	56	27	50
COc1cc(C2c3c(oc4ccc(C)cc4c3=O)C(=O)N2c2cc(C)ccn2)cc(OC)c1OC (stereo not given)	.	32*	3	62	.	70
Cc1c(Cl)cccc1Nc1nc(N)nc(CSc2nc3ccccc3s2)n1	46	.	.	.	62	.
CCC(=O)OCCNc1cc(Sc2nc3ccccc3s2)c2nonc2c1[N+](=O)[O-]	4.1*	1.3*	9	3.7*	3.7*	56
CCCSc1nc(C)cc(C)c1C(N)=O	89	93	4	99	95	95
CC(=O)c1sc(N2C(=O)c3oc4ccccc4c(=O)c3C2c2ccc(C)o2)nc1C (stereo not given)	.	9.4*	2	87	.	101
COc1cccc(N(C(=O)c2cnccn2)C(C(=O)NC2CCCCC2)c2ccc(Cl)cc2)c1 (stereo not given)	92	93	4	93	94	91
CC(C)c1ccc(NC(=O)N(CCc2nc3ccccc3[nH]2)C2CCCC2)cc1	54	32*	0	81	61	44
COc1ccc2nc(Nc3nc(CSc4nnnn4-c4ccccc4)cc(=O)[nH]3)nc(C)c2c1	1.8*	1.7*	-1	95	2.0*	3.0*
Cc1[nH]n(-c2ccc([N+](=O)[O-])cc2)c(=O)c1N=Nc1nc2ccccc2s1	.	35*	3	.	.	41
CCOc1ccc(CSC2=NCCN2)cc1Cl	67	78	3	80	75	78
CC/S(C)=N/S(=O)(=O)c1ccc(C)cc1 (stereo not given)	90	.	.	.	97	.
COc1ccc(-c2c/c(=N\c3nc(-c4ccccc4)c(C)s3)c3ccccc3o2)cc1O	17	31*	1	40*	16	34
COc1cccc(CNC(=O)C(=O)NCC(c2ccco2)N2CCOCC2)c1 (stereo not given)	97	.	.	.	86	.
SMILES	bCat KO growth	H69AR inhibit	Candida biofilm	Fibroblast inh	HCT116 PTEN-null	HUVEC inhibit
COc1ccc(-c2cc(=O)n(-c3nc4ccccc4[nH]3)[nH]2)cc1	95	40*	10	61	83	10*
O=[N+]([O-])c1ccc(/C=N/Nc2nc(N3CCCCCC3)nc(N3CCCCCC3)n2)o1	49	28*	8	85	32	70
CN1C(=O)C(c2nnc(Nc3cccc4ccccc34)s2)C2CC1(C)Oc1ccccc12 (stereo not given)	71	.	.	.	81	.
O=C(OCC(=O)c1c[nH]c2ccccc12)c1ccco1	93	91	4	92	108	94
C=CCn1c(SCC(=O)c2ccc(Br)cc2)nnc1C(CC(C)C)NC(=O)c1cccs1 (stereo not given)	90	67	6	103	91	102
CCc1cc2c(Sc3nc4ccccc4s3)ncnc2s1	4.4*	.	.	.	3.7*	.
COC(=O)c1ccc(C(=O)OC)c(NC(=S)N2CCCC(C)C2)c1 (stereo not given)	103	.	.	.	104	.
Cc1nn(-c2ccccc2)c2sc(C(=O)n3cccn3)cc12	.	38*	6	92	.	48
O=C(Nc1cccc(-c2nnc(-c3ccccc3)o2)c1)c1ccco1	.	15*	6	101	.	83
Clc1ccc2c(N/N=C/c3cccc(Br)c3)ccnc2c1	2.2*	.	.	.	1.7*	.
COc1ccc(-n2nc(C(=O)Nc3nc4ccc(OC)cc4s3)c3ccccc3c2=O)c(OC)c1	12	.	.	.	2.6*	.
O=C(Nc1ccc(S(=O)(=O)N2CCCCC2)cc1)c1ccc(CN2CCOCC2)cc1	5.9*	61	5	69	10	67
COc1ccc(Oc2c(Cl)cnn(-c3ccc(F)cc3)c2=O)cc1	95	.	.	.	93	.
Cc1ccc(C(=O)N(Cc2ccccc2)C(C)(C)C)cc1C	72	.	.	.	68	.
C/C(=N\O)C(=O)NCCN(C)C	98	.	.	.	106	.
CC1=CC(C)(C)N(C(=O)c2ccccc2)c2ccc(C)cc21	81	86	0	96	88	103
Cc1ccccc1-n1nnnc1SC1CCOC1=O (stereo not given)	92	91	9	94	104	92
Cc1ccc(OC(=S)Nc2ccc(O)cc2)cc1	88	15*	5	97	87	70
CCn1c(/C=C/Nc2ccccc2)[n+](CC)c2cc(Cl)c(Cl)cc21	1.5*	.	.	.	1.3*	.
CCOC(=O)/C=C/C(=O)Nc1ccccc1C(=O)NC1CCCCC1	20	.	.	.	20	.
COC(=O)c1ccccc1NC(=O)c1ccc2c(c1)C(=O)N(Cc1ccco1)C2=O	.	11*	3	107	.	92
Fc1ccc(-c2csc(/C=C/c3ccc4c(c3)OCO4)n2)cc1	103	.	.	.	101	.
Cc1ccc(CNS(=O)(=O)N(C)C)cc1	104	107	-1	104	91	100
COc1cccc(C2=NC(C)(C)NC(c3ccccc3O)C2)c1 (stereo not given)	11	1.1*	-3	88	19	62
CN(C)S(=O)(=O)c1ccc(C(=O)NCc2nnc(SCC(=O)Nc3ccc(F)cc3)n2-c2ccc(F)cc2)cc1	89	.	.	.	82	.
CN1CCN(C(=O)c2ccc(-n3cccc3)cc2)CC1	101	.	.	.	95	.
COc1cccc(C(=O)NCC2CCN(c3ccc(S(=O)(=O)N4CCOCC4)cc3)CC2)c1	81	30*	5	92	78	86
